Assay results reported in ChEMBL document CHEMBL1125276 (J Med Chem, 1991).

How the values were obtained:
L1210 = test: Tested for the inhibition of L1210 cell proliferation.; type: functional, cell-based; details: Mus musculus
How it was run: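 L1210 cells were grown in RPMI 1640 with 10% FCS, 2 mM L-glutamine and 10 mM HEPES (pH 7.4). Exponential-phase cells (10^5 cells/mL) were exposed for 24 h to 5 drug concentrations in triplicate, then pulsed 3 h with 0.5 µCi/mL [3H]thymidine. Cells were harvested onto filters and counted. IC50 is 50% inhibition of incorporation versus untreated cells, given as the mean of 2–5 independent experiments.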

P388 [1] = test: Long-term survivors (LTS) for 60 days at optimal dose of 1.00 mg/kg for antitumor activity against P388 leukemia cells in 12 mice.; type: functional, Mus musculus
P388 [2] = test: Compound was tested for T/C range at optimal dose of 1.00 mg/kg for antitumor activity against P388 leukemia cells in mice; value ranges from 234-302; type: functional, Mus musculus
Tubulin = test: The compound tested for the inhibition of tubulin polymerization.; type: functional
How it was run: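 Tubulin was partially purified from dog brain by polymerization/depolymerization cycles and used at 0.5 mg/mL. Compounds were added in DMSO (10 µL per 500 µL reaction) at 10^-6 to 10^-9 M, with DMSO-only controls. Polymerization was followed by turbidity at 350 nm. Rates from two separate experiments were plotted against concentration, and IC50 was read graphically.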

P388 [3] = test: Compound was tested for T/C range at optimal dose of 0.15 mg/kg for antitumor activity against P388 leukemia cells in mice; value ranges from 168-600; type: functional, Mus musculus
P388 [4] = test: Long-term survivors (LTS) for 60 days at optimal dose of 0.15 mg/kg for antitumor activity against P388 leukemia cells in 25 mice.; type: functional, Mus musculus
P388 [5] = test: Long-term survivors (LTS) for 60 days at optimal dose of 1.00 mg/kg for antitumor activity against P388 leukemia cells in 6 mice.; type: functional, Mus musculus
P388 [6] = test: Compound was tested for T/C range at optimal dose of 1.00 mg/kg for antitumor activity against P388 leukemia cells in mice.; type: functional, Mus musculus
P388 [7] = test: Compound was tested for T/C range at optimal dose of 3.0 mg/kg for antitumor activity against P388 leukemia cells in mice.; type: functional, Mus musculus
P388 [8] = test: Long-term survivors (LTS) for 60 days at optimal dose of 3.0 mg/kg for antitumor activity against P388 leukemia cells in 6 mice.; type: functional, Mus musculus
P388 [9] = test: Long-term survivors (LTS) for 60 days at optimal dose of 1.00 mg/kg for antitumor activity against P388 leukemia cells in 5 mice.; type: functional, Mus musculus
P388 [10] = test: Compound was tested for T/C range at optimal dose of 20.0 mg/kg for antitumor activity against P388 leukemia cells in mice.; type: functional, Mus musculus
P388 [11] = test: Long-term survivors (LTS) for 60 days at optimal dose of 20.0 mg/kg for antitumor activity against P388 leukemia cells in 5 mice; type: functional, Mus musculus
P388 [12] = test: Compound was tested for T/C range at optimal dose of 40.0 mg/kg for antitumor activity against P388 leukemia cells in mice.; type: functional, Mus musculus
P388 [13] = test: Long-term survivors (LTS) for 60 days at optimal dose of 40.0 mg/kg for antitumor activity against P388 leukemia cells in 6 mice.; type: functional, Mus musculus

`C=CCC(NC(=O)[C@@]1(O)[C@H](O)[C@]2(CC)C=CCN3CC[C@@]4(c5cc([C@@]6(C(=O)OC)C[C@@H]7CN(CCc8c6[nH]c6ccccc86)C[C@](O)(CC)C7)c(OC)cc5N(C)[C@@H]14)[C@@H]32)P(=O)(OCC)OCC` (some centres undefined) showed an IC50 (L1210) of 3.7 nM, an LTS (P388 [1]) of 2 and a T/C (P388 [2]) of 234%. The IC50 (Tubulin) was 300 nM.
Work on `CCOP(=O)(OCC)[C@@H](NC(=O)[C@@]1(O)[C@H](O)[C@]2(CC)C=CCN3CC[C@@]4(c5cc([C@@]6(C(=O)OC)C[C@@H]7CN(CCc8c6[nH]c6ccccc86)C[C@](O)(CC)C7)c(OC)cc5N(C)[C@@H]14)[C@@H]32)C(C)C` yielded an IC50 (L1210) of 0.43 nM, a T/C (P388 [3]) of 168% and an LTS (P388 [4]) of 8. It also gave an IC50 (Tubulin) of 400 nM.
`CCOP(=O)(OCC)[C@@H](C)NC(=O)[C@@]1(O)[C@H](O)[C@]2(CC)C=CCN3CC[C@@]4(c5cc([C@@]6(C(=O)OC)C[C@@H]7CN(CCc8c6[nH]c6ccccc86)C[C@](O)(CC)C7)c(OC)cc5N(C)[C@@H]14)[C@@H]32` showed an IC50 (L1210) of 37 nM, an LTS (P388 [5]) of 0 and a T/C (P388 [6]) of 145%. It also gave an IC50 (Tubulin) of 80 nM.
`CCOP(=O)(OCC)[C@H](NC(=O)[C@@]1(O)[C@H](O)[C@]2(CC)C=CCN3CC[C@@]4(c5cc([C@@]6(C(=O)OC)C[C@@H]7CN(CCc8c6[nH]c6ccccc86)C[C@](O)(CC)C7)c(OC)cc5N(C)[C@@H]14)[C@@H]32)C(C)C` gave an IC50 (L1210) of 10.9 nM, a T/C (P388 [7]) of 135% and an LTS (P388 [8]) of 0. For the same compound, the IC50 (Tubulin) was 800 nM.
For `C=CC[C@H](NC(=O)[C@@]1(O)[C@H](O)[C@]2(CC)C=CCN3CC[C@@]4(c5cc([C@@]6(C(=O)OC)C[C@@H]7CN(CCc8c6[nH]c6ccccc86)C[C@](O)(CC)C7)c(OC)cc5N(C)[C@@H]14)[C@@H]32)P(=O)(OCC)OCC`, the IC50 (L1210) was 1.29 nM, the LTS (P388 [9]) was 0 and the T/C (P388 [6]) was 294%.
`CCOP(=O)(OCC)[C@@H](Cc1ccccc1)NC(=O)[C@@]1(O)[C@H](O)[C@]2(CC)C=CCN3CC[C@@]4(c5cc([C@@]6(C(=O)OC)C[C@@H]7CN(CCc8c6[nH]c6ccccc86)C[C@](O)(CC)C7)c(OC)cc5N(C)[C@@H]14)[C@@H]32` was tested, and the IC50 (L1210) was 14.3 nM, the T/C (P388 [10]) was 261% and the LTS (P388 [11]) was 1.
For `CCOP(=O)(OCC)[C@H](Cc1c[nH]c2ccccc12)NC(=O)[C@@]1(O)[C@H](O)[C@]2(CC)C=CCN3CC[C@@]4(c5cc([C@@]6(C(=O)OC)C[C@@H]7CN(CCc8c6[nH]c6ccccc86)C[C@](O)(CC)C7)c(OC)cc5N(C)[C@@H]14)[C@@H]32`, the IC50 (L1210) was 64.7 nM, the T/C (P388 [12]) was 188% and the LTS (P388 [13]) was 0. For the same compound, the IC50 (Tubulin) was 100 nM.
Work on `CCOP(=O)(CNC(=O)[C@@]1(O)[C@H](O)[C@]2(CC)C=CCN3CC[C@@]4(c5cc([C@@]6(C(=O)OC)C[C@@H]7CN(CCc8c6[nH]c6ccccc86)C[C@](O)(CC)C7)c(OC)cc5N(C)[C@@H]14)[C@@H]32)OCC` yielded an IC50 (L1210) of 17.8 nM, a T/C (P388 [7]) of 230% and an LTS (P388 [8]) of 1. The IC50 (Tubulin) was 300 nM.
`CCOP(=O)(OCC)[C@@H](Cc1c[nH]c2ccccc12)NC(=O)[C@@]1(O)[C@H](O)[C@]2(CC)C=CCN3CC[C@@]4(c5cc([C@@]6(C(=O)OC)C[C@@H]7CN(CCc8c6[nH]c6ccccc86)C[C@](O)(CC)C7)c(OC)cc5N(C)[C@@H]14)[C@@H]32` showed an IC50 (L1210) of 36.7 nM, a T/C (P388 [12]) of 197% and an LTS (P388 [13]) of 0. It also gave an IC50 (Tubulin) of 100 nM.
